The target of assay [1] is T1, Cholesteryl ester transfer protein (Homo sapiens, UniProt P11597).
T1 sequence (P11597 whole entry): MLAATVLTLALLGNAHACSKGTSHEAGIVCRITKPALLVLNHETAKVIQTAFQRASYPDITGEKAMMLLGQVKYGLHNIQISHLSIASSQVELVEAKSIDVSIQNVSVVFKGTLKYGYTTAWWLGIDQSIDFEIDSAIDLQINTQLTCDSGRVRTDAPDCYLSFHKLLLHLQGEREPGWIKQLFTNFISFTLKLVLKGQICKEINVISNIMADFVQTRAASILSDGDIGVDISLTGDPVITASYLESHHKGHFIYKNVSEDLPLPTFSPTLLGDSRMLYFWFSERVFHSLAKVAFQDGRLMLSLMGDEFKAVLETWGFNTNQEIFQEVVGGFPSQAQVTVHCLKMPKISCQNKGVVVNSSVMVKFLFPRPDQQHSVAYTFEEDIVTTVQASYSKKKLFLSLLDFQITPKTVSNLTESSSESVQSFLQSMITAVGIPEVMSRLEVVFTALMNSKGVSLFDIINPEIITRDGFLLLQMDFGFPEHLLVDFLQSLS
In words: In vitro concentration required to inhibit 50% of cholesteryl ester transfer protein mediated cholesteryl ester transfer from HDL to VLDL and LDL in human plasma. Format: cell-free. In short, it runs like this: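 Compound dissolved in 1:1 N-methyl-2-pyrrolidinone/PEG 400 and added to human plasma, with organic solvent at 2% final. Plasma then incubated with [3H]CE-labelled HDL at 37 °C for 4 h. ApoB lipoproteins precipitated with dextran sulfate (0.075% final) and MgCl2 (37.5 mM final). Transfer taken as the loss of supernatant HDL radioactivity. IC50 estimated from five-dose response curves.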

In assay [2] the test system is Oryctolagus cuniculus. In words: In vivo percent inhibition of cholesteryl ester transfer protein was measured 3h after oral administration of 30 mg/kg JW rabbits plasma. Format: functional. An outline of the steps:
(§1)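 Male JW rabbits, 11-15 weeks old, dosed orally; plasma taken 3 h post-dose and spun at 11000g for 5 min at 4 °C. Plasma (1.8 µL) diluted to 600 µL in Tris-buffered saline pH 7.4 with 0.1 mg/mL BSA. Incubated 15 h at 37 °C with [3H]CE-HDL and VLDL/LDL, then VLDL/LDL precipitated with dextran sulfate/MgCl2 and supernatant counted. Inhibition expressed relative to vehicle-dosed rabbits.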

Assay [3] concerns Oryctolagus cuniculus. Nature of the assay: In vivo percent inhibition of cholesteryl ester transfer protein was measured 3h after oral administration of 10 mg/kg JW rabbits plasma. Type of assay: functional. In short, it runs like this: as §1
For assay [4], the system named is Oryctolagus cuniculus. In words: In vivo percent elevation evaluated from the plasma HDL levels in JW rabbits by oral administration of 30 mg/kg once a day for 3 days. Format: functional. In short, it runs like this:
(§2)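 Male JW rabbits, 11-15 weeks old, N = 5, dosed orally once daily for 3 days. ApoB lipoproteins in plasma precipitated with 13% PEG 6000, and HDL cholesterol measured by enzymatic assay. Elevation expressed relative to vehicle-dosed rabbits.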

Assay [5] deals with Oryctolagus cuniculus. Nature of the assay: In vivo percent elevation evaluated from the plasma HDL levels in JW rabbits by oral administration of 100 mg/kg once a day for 3 days. Format: functional. In short, it runs like this: as §2
In assay [6] the target is T2, Cholesteryl ester transfer protein (Homo sapiens) (UniProt P11597).
T2 sequence (whole entry): T1 sequence (P11597 whole entry)
In words: Percent inhibition of cholesteryl ester transfer protein in human plasma at 9 uM. Format: cell-free.

The target in assay [7] is T2, Cholesteryl ester transfer protein (Homo sapiens). In words: Percent inhibition of cholesteryl ester transfer protein in human plasma at 5 uM. Format: cell-free.

For `CCCCCCCC(=O)Nc1ccccc1SSc1ccccc1NC(=O)CCCCCCC`, in assay [1], the half-maximal inhibitory concentration (IC50) (commonly the concentration at which inhibition is half-maximal) was 21 µM.

`CC(C)(C)C(=O)Nc1ccc(SSc2ccc(NC(=O)C(C)(C)C)cc2)cc1`: the 50% inhibitory concentration (IC50) in assay [1] is over 500 µM. Consider `CCCCCC1(C(=O)Nc2ccccc2S)CCCCC1`, for which, in assay [1], the IC50 worked out at 7 µM.

In the case of `CC(C)(C)C(=O)Nc1cccc(SSc2cccc(NC(=O)C(C)(C)C)c2)c1`, in assay [1], the IC50 was over 500 µM. Still for that read-out and setting: in the case of `CC(C)CCCC1(C(=O)Nc2ccccc2S)CCCCC1` it was 6 µM. For `CCC(CC)CC1(C(=O)Nc2ccccc2SC(=O)C(C)(C)C)CCCCC1`, testing at 30 mg/kg in the assay on Oryctolagus cuniculus [2] gave an inhibition in vivo of 32%.

Regarding `CCC(CC)CC1(C(=O)Nc2ccccc2SC(=O)C(C)C)CCCCC1` [DALCETRAPIB], the inhibition in vivo – broadly, the share of the control response that was lost under treatment – at 10 mg/kg with Oryctolagus cuniculus [3] came out at 35%. Moreover, the results for the Elevation with Oryctolagus cuniculus [4] and in the assay on Oryctolagus cuniculus [5] were 27% and 54%, respectively. The same molecule had an IC50 in assay [1] of 6 µM. The inhibition (in general, the change of the read-out against control, counted positive when it falls) in assay [6] turned out to be 50%. In the assay with Oryctolagus cuniculus [2], this molecule registered an inhibition in vivo at 30 mg/kg of 95%. Molecule `CC(C)(C)C(=O)Nc1ccccc1SSc1ccccc1NC(=O)C(C)(C)C` gave a half-maximal inhibitory concentration (IC50) in assay [1] of 13 µM. `CC(C)(C)NC(=O)c1ccccc1SSc1ccccc1C(=O)NC(C)(C)C` showed an IC50 in assay [1] of over 500 µM.

Consider `CC1(C(=O)Nc2ccccc2SSc2ccccc2NC(=O)C2(C)CCCCC2)CCCCC1`, for which 8 µM corresponded to half-maximal inhibition in assay [1] (IC50). `CC(=O)Nc1ccccc1SSc1ccccc1NC(C)=O`: the IC50 in assay [1] amounted to 500 µM.

In assay [1], `CN(C(=O)C(C)(C)C)c1ccccc1SSc1ccccc1N(C)C(=O)C(C)(C)C` had an IC50 of over 300 µM. Take `CCCCCCCC1(C(=O)Nc2ccccc2S)CCCCC1`: inhibition in assay [1] was half-maximal at 7 µM (IC50).

For the molecule `CC1(C(=O)Nc2ccccc2OC(=O)Cc2ccccc2)CCCCC1`, the half-maximal inhibitory concentration (IC50) in assay [1] is over 300 µM. For the molecule `CCC(CC)CC1(C(=O)Nc2ccccc2SC(C)=O)CCCCC1`, in the assay with Oryctolagus cuniculus [2], at 30 mg/kg the inhibition in vivo was 40%. As to `CCCCC1(C(=O)Nc2ccccc2S)CCCCC1`, in assay [1], the IC50 amounted to 9 µM. Take `CCCCCCC1(C(=O)Nc2ccccc2S)CCCCC1`: in assay [1], the half-inhibitory concentration (IC50) was found to be 6 µM. Regarding `CCC(CC)CC1(C(=O)Nc2ccccc2S)CCCCC1`, in assay [7], the inhibition came out at 50%. This molecule also returned an IC50 in assay [1] of 5 µM. The molecule `CCC(=O)Nc1ccccc1SSc1ccccc1NC(=O)CC` returned an IC50 in assay [1] of 180 µM. Same read-out and setting: in the case of `CCC(CC)CC1(C(=O)Nc2ccccc2SC)CCCCC1` it was over 300 µM.

The record behind these values is ChEMBL document CHEMBL1133653, “bis(2-(Acylamino)phenyl) disulfides, 2-(acylamino)benzenethiols, and S-(2-(acylamino)phenyl) alkanethioates as novel inhibitors of cholesteryl ester transfer protein” (J Med Chem, 2000).
